Source: PubChem BioAssay (several laboratories)
IEC-6 tox: kills IEC-6 intestinal cells in KLF5 counter-screen. IEC-6 cytotoxicity, luminescence viability. inhibition, % at 5 µM. 0.78% of 290,000 active. AID 1825; in the data active = inhibition above about 22%;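 also: 0% = plate median of test compound wells and 100% = cytotoxic reference compound wells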
APP 5UTR inh: APP translation inhibition. SH-SY5Y APP 5'UTR-luciferase reporter, luminescence. inhibition, % at 2 µM. 0.82% of 190,000 active;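 active = inhibition above a set limit, derived from the sample mean plus 3 SD, cut at about 45% in these data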
bCat nuc transl: modulators of beta-catenin nuclear translocation. HeLa beta-catenin nuclear translocation, immunofluorescence imaging. 0.3% of 190,000 active. nuclear translocation activity, % at 5 µM;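 active = nuclear translocation activity above 50% at 5 µM, with a well cell count of 50 or more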;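 also: per-cell ratio of nuclear to cytoplasmic median beta-catenin stain intensity; plate controls were DMSO negative control for no effect and GSK-3 inhibitor IX positive control for full effect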
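Signal – beta-catenin immunofluorescence imaging with DAPI · Test system – human HeLa cell line · Dosing – 5 µM primary single dose, 0.1% DMSO, 0.02–20 µM confirmation series · Measure – % activation, nuclear-to-cytoplasmic median beta-catenin signal ratio per cell · Incubation – 24 h compound exposure at 37°C, 5% CO2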
Ba/F3 V617F tox: lowers viability of Ba/F3 cells expressing EpoR and JAK2V617F | ATP luminescence | inhibition, % at 5.6 µM | 1.1% of 220,000 active | AID 1446;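 active = inhibition above the campaign mean plus 3 SD over all tested compounds, cut at about 24% in these data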;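 also: cytokine-independent growth of Ba/F3 cells driven by EpoR plus mutant JAK2; 0% = DMSO-treated cells and 100% = JAK inhibitor I control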
BaF3 tox: counter-screen for JAK2V617F inhibitors: parental Ba/F3 viability inhibitors | CellTiter-Glo ATP luminescence | inhibition, % at 5.6 µM | 1.1% of 220,000 active;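 active = inhibition above a per-campaign cutoff, the mean inhibition of all tested compounds plus 3 SD, cut at about 27% in these data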;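 also: 0% = DMSO wells and 100% = JAK Inhibitor I control wells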
MT stabilizer: microtubule stabilizers in HeLa cells; HeLa tubulin immunostaining HCS, 24 h; share of cells brighter than vehicle mean+2SD; % tubulin-high responders, % at 10 µM; 0.83% of 200,000 active;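 active = plate Z-score above 3 for both tubulin-high and condensed-nucleus cell shares, with cell loss under 80%, at 10 µM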;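 also: anti alpha tubulin signal scored within the nucleus-defined area of each cell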
* hit, by the source's call; . = no result shown. Compounds with a hit are over-represented: about 2.2% of the library has one in this group of screens.

SMILES | IEC-6 tox | APP 5UTR inh | bCat nuc transl | Ba/F3 V617F tox | BaF3 tox | MT stabilizer
O=C(c1sc(N2CCOCC2)nc1-c1ccccc1)N1CCCCC1 | 8.1 | 23.3 | 3.0 | 7.7 | 10.9 | 4.7
O=C(N[C@@H]1CCC(=O)N(CC[C@H](Oc2ccccc2)c2ccccc2)CC1)OCc1ccccc1 | 5.1 | . | . | . | . | .
COc1ccccc1NC(=S)N=Nc1c(O)[nH]c2ccc(Br)cc12 | -3.8 | . | -1.0 | -3.4 | -2.5 | .
CCC(=O)OCC(=O)N=c1sccn1Cc1ccc(C)cc1 | -5.1 | . | . | . | . | .
Cc1ccc2nc3cc([N+](=O)[O-])cc([N+](=O)[O-])c3cc2c1 | -2.2 | 62.5* | 3.8 | 0.9 | 7.4 | 54.3
O=C(NCc1cccc(C(F)(F)F)c1)c1ccc2c(c1)OCCO2 | 3.5 | . | . | . | . | .
CCc1cc(=O)oc2cc3occ(-c4ccc(OC)c(F)c4)c3cc12 | 6.2 | 91.4* | 66.4* | 1.9 | 8.3 | 9.8
Cc1cc(/C=N/n2cnnc2)c(C)n1-c1ccc(OCc2ccc(Cl)cc2Cl)cc1 | -1.5 | 50.9* | . | -0.2 | 5.3 | 2.2
COc1ccc(CNC(=O)c2oc3ccc(S(=O)(=O)N4CCOCC4)cc3c2C)cc1 | 1.6 | . | . | . | . | .
COCCn1c(SCC(=O)Nc2ccccc2F)nnc1-c1ccoc1C | 2.5 | . | . | . | . | .
CCOC(=O)C1=C(N)Oc2cc(O)ccc2C1c1cccc([N+](=O)[O-])c1 (centres undefined) | -7.5 | 0.8 | 4.4 | 0.9 | 5.1 | 14.9*
CCOc1ccccc1/C=N/Nc1ccc(Cl)nn1 | -2.3 | . | . | . | . | .
Cc1cc[n+](C(C)C(=O)c2ccc(Cl)cc2)cc1 (centres undefined) | -2.7 | . | . | . | . | .
O=C(CCc1ccccc1)Nc1cc(Cl)ccc1O | 0.0 | -9.8 | 1.1 | 22.8 | 28.8* | 2.0
CCCC(=O)OCCNc1cc(Sc2nccn2C)c2nonc2c1[N+](=O)[O-] | 0.0 | 74.8* | 3.9 | -1.5 | 3.4 | 3.1
COc1ccc(C2CC(c3cccs3)=NN2S(C)(=O)=O)cc1 (centres undefined) | -1.0 | . | -0.2 | -3.1 | -2.5 | .
Cc1ccc2c(c1)c1ccc3c(c1n2C)C(=O)C=CC3=O | 4.4 | . | 0.1 | 1.1 | 1.1 | .
CCOc1ccc(C2=Nc3ccccc3C(c3ccc(N4CCOCC4)cc3)=NN2)cc1 | -5.5 | -63.2 | . | -5.0 | -0.8 | 35.3*
COc1cc(NS(=O)(=O)c2ccc(NC(=S)NC(=O)CC(C)C)cc2)nc(OC)n1 | -0.5 | 54.5* | 0.3 | -1.7 | -1.0 | 3.0
CCCC(=O)NC(c1cccs1)c1cc(Cl)c2cccnc2c1O (centres undefined) | -0.8 | 43.5 | -1.1 | -1.6 | -2.2 | 5.0
COC(=O)c1cccc(NC(=O)CN2CCc3ccccc3C2)c1 | 4.6 | . | . | . | . | .
Cc1ccc(C(=O)c2cc([N+](=O)[O-])ccc2N2CCCCC2)c(C)c1 | 89.4* | 96.2* | 58.8* | 88.1* | 86.5* | 5.9
Cc1ccc(NC(=O)C[n+]2cc(-c3ccc(C)cc3)n3c2CCC3)cc1 | -4.1 | . | -2.2 | -4.0 | -1.1 | .
CCc1ccc(-c2nnn(CCC(=O)OC)n2)cc1 | 0.3 | 48.5* | -1.8 | -2.4 | 5.6 | 1.3
COc1cccc(CN(C)C(=O)CSc2nc3ccccc3[nH]2)c1OC | 3.6 | . | . | . | . | .
SMILES | IEC-6 tox | APP 5UTR inh | bCat nuc transl | Ba/F3 V617F tox | BaF3 tox | MT stabilizer
COc1ccc(-n2nc(C(=O)NCC(=O)NCCC3=CCCCC3)c3ccccc3c2=O)cc1 | -1.0 | . | . | . | . | .
CCN(CC)c1ccc(/C=N/NC(=O)c2c(Cl)cnn2C)c(O)c1 | 8.4 | 59.6* | -3.4 | -1.0 | 0.2 | 6.3
CNC(=O)COc1ccc(S(=O)(=O)Nc2ccc(OC)cc2)cc1 | 5.1 | -41.8 | -2.6 | 0.7 | 90.0* | 3.4
COc1ccc(NC2CCCN(C(=O)CCCn3cncn3)C2)cc1OC (centres undefined) | -5.9 | . | . | . | . | .
Cc1cccc(C(=O)NNC(=O)c2ccccc2Br)c1 | 0.0 | . | . | . | . | .
COc1ccccc1-[n+]1c(C)cc(/C=C2\Sc3ccccc3N2C)cc1C | 1.3 | . | 14.0 | 98.8* | 96.2* | .
CCOC(=O)/C(=N/Nc1ccc(C)cc1)S(=O)(=O)c1ccc(Cl)cc1 | 4.4 | 62.9* | 1.4 | -0.9 | 5.8 | 3.0
CCn1c(CNc2ccccc2Cl)nnc1SCCN1CCCCC1 | 3.3 | -3.3 | 1.1 | 2.8 | 0.6 | 1.6
CC(C)c1ccc(NC2CCCN(C(=O)c3cccs3)C2)cc1 (centres undefined) | 0.8 | . | . | . | . | .
O=[N+]([O-])c1cc2c(cc1/C=N/NS(=O)(=O)c1ccc(Br)cc1)OCO2 | 4.0 | -7.1 | -5.9 | 2.7 | 4.0 | 7.5
Cc1ccc(C)c(CN2CCCN(Cc3cc(C)ccc3C)S2(=O)=O)c1 | 3.8 | . | . | . | . | .
